≈ marks a conversion by molar mass, not a printed value.
How the values were obtained:
Type in all cases: functional
Candida albicans = test: Antifungal activity against Candida albicans after 48 hrs by broth microdilution method
Procedure, shortened: (§1)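 NCCLS broth microdilution in MOPS-buffered RPMI 1640, 96-well plates. Inoculum 1-5 × 10^3 cells/mL, moist chamber, 35 °C. Absorbance at 492 nm read at 48 h (C. albicans, C. parapsilosis), 72 h (C. neoformans, S. schenckii, A. fumigatus) or 96 h (T. mentagrophytes). MIC defined as 90% growth inhibition versus growth control.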

Cryptococcus neoformans = test: Antifungal activity against Cryptococcus neoformans after 72 hrs by broth microdilution method; procedure, shortened: as §1
Aspergillus fumigatus = test: Antifungal activity against Aspergillus fumigatus after 72 hrs by broth microdilution method; procedure, shortened: as §1
Candida parapsilosis = test: Antifungal activity against Candida parapsilosis ATCC 22019 after 48 hrs by broth microdilution method; conditions: Lodderomyces parapsilosis, ATCC 22019, 48 h; procedure, shortened: as §1
[1] = test system: Trichophyton mentagrophytes; test: Antifungal activity against Trichophyton mentagrophytes after 96 hrs by broth microdilution method; procedure, shortened: as §1
Sporothrix schenckii = test: Antifungal activity against Sporothrix schenckii after 72 hrs by broth microdilution method; procedure, shortened: as §1
Escherichia coli = test: Antibacterial activity against Escherichia coli ATCC 9637 after 24 hrs by broth microdilution method; conditions: ATCC 9637, 24 h
Procedure, shortened: (§2)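 NCCLS broth microdilution in Mueller-Hinton broth, 96-well plates. Initial inoculum 1-5 × 10^3 cells/mL. Incubated in a moist chamber at 35 °C for 24 h, then absorbance read at 492 nm. MIC taken as the concentration giving 90% growth inhibition relative to the growth control.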

Pseudomonas aeruginosa = test: Antibacterial activity against Pseudomonas aeruginosa ATCC BAA-427 after 24 hrs by broth microdilution method; conditions: ATCC BAA-427, 24 h; procedure, shortened: as §2
Klebsiella pneumoniae = test: Antibacterial activity against Klebsiella pneumoniae ATCC 27736 after 24 hrs by broth microdilution method; conditions: ATCC 27736, 24 h; procedure, shortened: as §2
Staphylococcus aureus = test: Antibacterial activity against Staphylococcus aureus ATCC 25923 after 24 hrs by broth microdilution method; conditions: ATCC 25923, 24 h; procedure, shortened: as §2

| Structure (SMILES) | MIC (Candida albicans) | MIC (Cryptococcus neoformans) | MIC (Aspergillus fumigatus) | MIC (Candida parapsilosis) | MIC [1] | MIC (Sporothrix schenckii) | MIC (Escherichia coli) | MIC (Pseudomonas aeruginosa) | MIC (Klebsiella pneumoniae) | MIC (Staphylococcus aureus) |
| --- | --- | --- | --- | --- | --- | --- | --- | --- | --- | --- |
| OC(Cn1cncn1)(Cn1cncn1)c1ccc(F)cc1F [FLUCONAZOLE] | 1 µg/mL (≈ 3.27 µM) | 2 µg/mL (≈ 6.53 µM) | > 32 µg/mL | 0.5 µg/mL (≈ 1.63 µM) | 16 µg/mL (≈ 52.2 µM) | 4 µg/mL (≈ 13.1 µM) | – | – | – | – |
| O=C1C(O)=C(Sc2cccc3ccccc23)C(=O)C(Sc2cccc3ccccc23)=C1Sc1cccc2ccccc12 | 25 µg/mL (≈ 41.8 µM) | 25 µg/mL (≈ 41.8 µM) | > 50 µg/mL | 25 µg/mL (≈ 41.8 µM) | 50 µg/mL (≈ 83.5 µM) | > 50 µg/mL | > 50 µg/mL | > 50 µg/mL | > 50 µg/mL | > 50 µg/mL |
| Cc1ccc(SC2=C(Cl)C(=O)C(Sc3ccc(C)cc3)=C(Cl)C2=O)cc1 | 25 µg/mL (≈ 59.3 µM) | 25 µg/mL (≈ 59.3 µM) | > 50 µg/mL | 25 µg/mL (≈ 59.3 µM) | 50 µg/mL (≈ 119 µM) | 50 µg/mL (≈ 119 µM) | > 50 µg/mL | > 50 µg/mL | > 50 µg/mL | 50 µg/mL (≈ 119 µM) |
| O=C1C(Cl)=C(N2CCCC2)C(=O)C(Cl)=C1N1CCCC1 | 25 µg/mL (≈ 79.3 µM) | 25 µg/mL (≈ 79.3 µM) | > 50 µg/mL | 50 µg/mL (≈ 159 µM) | 50 µg/mL (≈ 159 µM) | > 50 µg/mL | > 50 µg/mL | > 50 µg/mL | > 50 µg/mL | > 50 µg/mL |
| O=C1C(Cl)=C(Sc2ccccc2)C(=O)C(Sc2ccccc2)=C1Sc1ccccc1 | 25 µg/mL (≈ 53.5 µM) | 25 µg/mL (≈ 53.5 µM) | > 50 µg/mL | 25 µg/mL (≈ 53.5 µM) | 50 µg/mL (≈ 107 µM) | 50 µg/mL (≈ 107 µM) | > 50 µg/mL | > 50 µg/mL | > 50 µg/mL | 50 µg/mL (≈ 107 µM) |
| CC1(C)S[C@@H]2[C@H](NC(=O)[C@H](N)c3ccccc3)C(=O)N2[C@H]1C(=O)O [AMPICILLIN] | – | – | – | – | – | – | 12.5 µg/mL (≈ 35.8 µM) | > 50 µg/mL | > 50 µg/mL | 12.5 µg/mL (≈ 35.8 µM) |
| Cc1ccc(SC2=C(O)C(=O)C(Sc3ccc(C)cc3)=C(Sc3ccc(C)cc3)C2=O)cc1 | 12.5 µg/mL (≈ 25.5 µM) | 25 µg/mL (≈ 51 µM) | > 50 µg/mL | 25 µg/mL (≈ 51 µM) | 50 µg/mL (≈ 102 µM) | > 50 µg/mL | > 50 µg/mL | > 50 µg/mL | > 50 µg/mL | > 50 µg/mL |
| O=C1C(Cl)=C(Sc2cccc3ccccc23)C(=O)C(Sc2cccc3ccccc23)=C1Sc1cccc2ccccc12 | 25 µg/mL (≈ 40.5 µM) | 25 µg/mL (≈ 40.5 µM) | > 50 µg/mL | 12.5 µg/mL (≈ 20.3 µM) | 50 µg/mL (≈ 81 µM) | 50 µg/mL (≈ 81 µM) | > 50 µg/mL | > 50 µg/mL | > 50 µg/mL | 12.5 µg/mL (≈ 20.3 µM) |
| Nc1nc(=O)[nH]cc1F [FLUCYTOSINE] | 0.25 µg/mL (≈ 1.94 µM) | 0.13 µg/mL (≈ 1.01 µM) | > 32 µg/mL | 0.13 µg/mL (≈ 1.01 µM) | > 32 µg/mL | > 32 µg/mL | – | – | – | – |
| CCOC(=O)CC(SC1=C(SC(CC(=O)OCC)C(=O)OCC)C(=O)C(SC(CC(=O)OCC)C(=O)OCC)=C(SC(CC(=O)OCC)C(=O)OCC)C1=O)C(=O)OCC (stereo unspecified) | 25 µg/mL (≈ 27 µM) | 50 µg/mL (≈ 54 µM) | > 50 µg/mL | 25 µg/mL (≈ 27 µM) | 50 µg/mL (≈ 54 µM) | > 50 µg/mL | > 50 µg/mL | > 50 µg/mL | > 50 µg/mL | > 50 µg/mL |
| O=C1C(Sc2ccccc2)=C(Sc2ccccc2)C(=O)C(Sc2ccccc2)=C1Sc1ccccc1 | 12.5 µg/mL (≈ 23.1 µM) | 12.5 µg/mL (≈ 23.1 µM) | 50 µg/mL (≈ 92.5 µM) | 6.25 µg/mL (≈ 11.6 µM) | 0.78 µg/mL (≈ 1.44 µM) | 1.56 µg/mL (≈ 2.88 µM) | > 50 µg/mL | > 50 µg/mL | > 50 µg/mL | > 50 µg/mL |

From ChEMBL document CHEMBL2086245, “Micelles catalyzed chemo- and regio-selective one pot and one step synthesis of 2,3,5,6-tetrakis(alkyl and arylsulfanyl)-1,4-benzoquinones and 2,5-diaminosubstituted-1,4-benzoquinones "In-Water" and their biological evaluation as antibacterial and antifungal agents” (Eur J Med Chem, 2012)
